Results taken from ChEMBL document CHEMBL1671617, “Correlation of antimicrobial resistance with beta-lactamases, the OmpA-like porin, and efflux pumps in clinical isolates of Acinetobacter baumannii endemic to New York City” (2008).
≈ marks a conversion by molar mass, not a printed value.

Tests used:
Assay type in all cases: functional
Acinetobacter baumannii [1] = test: Antimicrobial activity against ISAba1 linked with the blaOXA-51-type beta-lactamase harboring Acinetobacter baumannii alpha clonal group isolate 1 expressing ampC, ompA, adeB, adeM by agar dilution method
How it was run: (§1)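 MICs were determined by agar dilution on Mueller-Hinton agar against multidrug-resistant clinical A. baumannii isolates from endemic regional ribotypes, with species confirmed by ribotyping. Selected agents were also tested with and without the efflux inhibitor NMP, fixed at 100 μg/ml in the agar. Meropenem was tested with and without clavulanic acid at 4 μg/ml. A fourfold or greater MIC drop with the additive was scored as significant.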

Acinetobacter baumannii [2] = test: Antimicrobial activity against Acinetobacter baumannii alpha clonal group isolate 2 expressing ampC, ompA, adeB, adeM, aacC1, aadA1 by agar dilution method; how it was run: as §1
Acinetobacter baumannii [3] = test: Antimicrobial activity against Acinetobacter baumannii alpha clonal group isolate 3 expressing ampC, ompA, adeB, adeM, aacC1, aadA1 by agar dilution method; how it was run: as §1
Acinetobacter baumannii [4] = test: Antimicrobial activity against Acinetobacter baumannii alpha clonal group isolate 4 expressing ampC, ompA, adeB, adeM, aacC1, aadA1 by agar dilution method; how it was run: as §1
Acinetobacter baumannii [5] = test: Antimicrobial activity against Acinetobacter baumannii alpha clonal group isolate 5 expressing ampC, ompA, adeB, adeM, aacC1, aadA1 by agar dilution method; how it was run: as §1
Acinetobacter baumannii [6] = test: Antimicrobial activity against ISAba1 linked with the blaOXA-51-type beta-lactamase harboring Acinetobacter baumannii alpha clonal group isolate 6 expressing ampC, ompA, adeB, adeM, aacC1, aadA1 by agar dilution method; how it was run: as §1
Acinetobacter baumannii [7] = test: Antimicrobial activity against ISAba1 linked with the blaOXA-51-type beta-lactamase harboring Acinetobacter baumannii alpha clonal group isolate 7 expressing ampC, ompA, adeB, adeM, blaSHV-5 by agar dilution method; how it was run: as §1
Acinetobacter baumannii [8] = test: Antimicrobial activity against ISAba1 linked with the blaOXA-51-type beta-lactamase harboring Acinetobacter baumannii alpha clonal group isolate 8 expressing ampC, ompA, adeB, adeM, aacC1, aadA1 by agar dilution method; how it was run: as §1
Acinetobacter baumannii [9] = test: Antimicrobial activity against ISAba1 linked with the blaOXA-51-type beta-lactamase harboring Acinetobacter baumannii beta clonal group isolate 9 expressing ampC, ompA, adeB, adeM by agar dilution method; how it was run: as §1
Acinetobacter baumannii [10] = test: Antimicrobial activity against ISAba1 linked with the blaOXA-51-type beta-lactamase harboring Acinetobacter baumannii beta clonal group isolate 10 expressing ompA, adeB, adeM, aacA4, blaSHV-5 by agar dilution method; how it was run: as §1
Acinetobacter baumannii [11] = test: Antimicrobial activity against ISAba1 linked with the blaOXA-51-type beta-lactamase harboring Acinetobacter baumannii beta clonal group isolate 11 expressing ompA, adeB, adeM, blaSHV-5 by agar dilution method; how it was run: as §1
Acinetobacter baumannii [12] = test: Antimicrobial activity against ISAba1 linked with the blaOXA-51-type beta-lactamase harboring Acinetobacter baumannii beta clonal group isolate 12 expressing ompA, adeB, adeM, aacA4, aacC2, blaSHV-5 by agar dilution method; how it was run: as §1
Acinetobacter baumannii [13] = test: Antimicrobial activity against ISAba1 linked with the blaOXA-51-type beta-lactamase harboring Acinetobacter baumannii beta clonal group isolate 13 expressing ompA, adeB, adeM, aacA4, blaSHV-5 by agar dilution method; how it was run: as §1
Acinetobacter baumannii [14] = test: Antimicrobial activity against ISAba1 linked with the blaOXA-51-type beta-lactamase harboring Acinetobacter baumannii beta clonal group isolate 14 expressing ompA, adeB, adeM, aacA4, blaSHV-5 by agar dilution method; how it was run: as §1
Acinetobacter baumannii [15] = test: Antimicrobial activity against ISAba1 linked with the blaOXA-51-type beta-lactamase harboring Acinetobacter baumannii beta clonal group isolate 15 expressing ompA, adeB, adeM, aacA4, blaSHV-5 by agar dilution method; how it was run: as §1
Acinetobacter baumannii [16] = test: Antimicrobial activity against ISAba1 linked with the blaOXA-51-type beta-lactamase harboring Acinetobacter baumannii beta clonal group isolate 16 expressing ompA, adeB, adeM, aacA4, blaSHV-5 by agar dilution method; how it was run: as §1
Acinetobacter baumannii [17] = test: Antimicrobial activity against ISAba1 linked with the blaOXA-51-type beta-lactamase harboring Acinetobacter baumannii beta clonal group isolate 17 expressing ompA, adeB, adeM, aacA4, blaSHV-5 by agar dilution method; how it was run: as §1
Acinetobacter baumannii [18] = test: Antimicrobial activity against ISAba1 linked with the blaOXA-51-type beta-lactamase harboring Acinetobacter baumannii beta clonal group isolate 18 expressing ompA, adeB, adeM, aacA4, blaSHV-5 by agar dilution method; how it was run: as §1
Acinetobacter baumannii [19] = test: Antimicrobial activity against ISAba1 linked with the blaOXA-51-type beta-lactamase harboring Acinetobacter baumannii zeta clonal group isolate 19 expressing ampC, ompA, adeB, adeM, aacC2 by agar dilution method; how it was run: as §1
Acinetobacter baumannii [20] = test: Antimicrobial activity against ISAba1 linked with the blaOXA-51-type beta-lactamase harboring Acinetobacter baumannii zeta clonal group isolate 20 expressing ampC, ompA, adeB, adeM, aacC2 by agar dilution method; how it was run: as §1
Acinetobacter baumannii [21] = test: Antimicrobial activity against ISAba1 linked with the blaOXA-51-type beta-lactamase harboring Acinetobacter baumannii zeta clonal group isolate 21 expressing ampC, ompA, adeB, adeM, aacC2, blaSHV-5 by agar dilution method; how it was run: as §1
Acinetobacter baumannii [22] = test: Antimicrobial activity against ISAba1 linked with the blaOXA-51-type beta-lactamase harboring Acinetobacter baumannii zeta clonal group isolate 22 expressing ampC, ompA, adeB, adeM, aadA1, aacA4, aacC2, blaSHV-5 by agar dilution method; how it was run: as §1
Acinetobacter baumannii [23] = test: Antimicrobial activity against ISAba1 linked with the blaOXA-51-type beta-lactamase harboring Acinetobacter baumannii zeta clonal group isolate 23 expressing ampC, ompA, adeB, adeM, aadA1, aacA4, aacC2, aphA6 by agar dilution method; how it was run: as §1
Acinetobacter baumannii [24] = test: Antimicrobial activity against ISAba1 linked with the blaOXA-51-type beta-lactamase harboring Acinetobacter baumannii zeta clonal group isolate 24 expressing ampC, ompA, adeB, adeM, aadA1, aacA4, aacC2, blaSHV-5 by agar dilution method; how it was run: as §1
Acinetobacter baumannii [25] = test: Antimicrobial activity against ISAba1 linked with the blaOXA-51-type beta-lactamase harboring Acinetobacter baumannii zeta clonal group isolate 25 expressing ampC, ompA, adeB, adeM, aadA1, aacA4, aacC2, blaSHV-5 by agar dilution method; how it was run: as §1
Acinetobacter baumannii [26] = test: Antimicrobial activity against ISAba1 linked with the blaOXA-51-type beta-lactamase harboring Acinetobacter baumannii zeta clonal group isolate 26 expressing ampC, ompA, adeB, adeM, aadA1, aacA4, aacC2, blaSHV-5 by agar dilution method; how it was run: as §1
Acinetobacter baumannii [27] = test: Antimicrobial activity against Acinetobacter baumannii lambda clonal group isolate 27 expressing ampC, ompA, adeB, adeM, aadB, aadA1 by agar dilution method; how it was run: as §1
Acinetobacter baumannii [28] = test: Antimicrobial activity against ISAba1 linked with the blaOXA-51-type beta-lactamase harboring Acinetobacter baumannii lambda clonal group isolate 28 expressing ampC, ompA, adeM, aadB, aadA1 by agar dilution method; how it was run: as §1
Acinetobacter baumannii [29] = test: Antimicrobial activity against ISAba1 linked with the blaOXA-51-type beta-lactamase harboring Acinetobacter baumannii lambda clonal group isolate 29 expressing ampC, ompA, adeM, aadB, aadA1 by agar dilution method; how it was run: as §1
Acinetobacter baumannii [30] = test: Antimicrobial activity against ISAba1 linked with the blaOXA-51-type beta-lactamase harboring Acinetobacter baumannii lambda clonal group isolate 30 expressing ampC, ompA, adeB, adeM, aadB, aadA1 by agar dilution method; how it was run: as §1
Acinetobacter baumannii [31] = test: Antimicrobial activity against Acinetobacter baumannii nu clonal group isolate 31 expressing ampC, ompA, adeB, adeM, aadB, aadA2 by agar dilution method
How it was run: (§2)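 Clinical multidrug-resistant A. baumannii isolates from endemic NYC ribotypes, with species identity confirmed by ribotyping. MICs were determined by agar dilution on Mueller-Hinton agar; tobramycin was tested by this method. Agar dilution was also run for selected agents with and without the efflux inhibitor NMP, added to the agar at a fixed 100 μg/ml.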

Acinetobacter baumannii [32] = test: Antimicrobial activity against Acinetobacter baumannii nu clonal group isolate 32 expressing ampC, ompA, adeB, adeM, aadB, aadA2 by agar dilution method; how it was run: as §2
Acinetobacter baumannii [33] = test: Antimicrobial activity against Acinetobacter baumannii nu clonal group isolate 33 expressing ampC, ompA, adeB, adeM by agar dilution method; how it was run: as §1
Acinetobacter baumannii [34] = test: Antimicrobial activity against Acinetobacter baumannii nu clonal group isolate 34 expressing ampC, ompA, adeB, adeM by agar dilution method; how it was run: as §1
Acinetobacter baumannii [35] = test: Antimicrobial activity against Acinetobacter baumannii eta clonal group isolate 35 expressing ampC, ompA, adeB, adeM by agar dilution method; how it was run: as §1
Acinetobacter baumannii [36] = test: Antimicrobial activity against Acinetobacter baumannii eta clonal group isolate 36 expressing ampC, ompA, adeB, adeM by agar dilution method; how it was run: as §1
Acinetobacter baumannii [37] = test: Antimicrobial activity against Acinetobacter baumannii unique clonal group isolate 37 expressing ampC, ompA, adeB, adeM by agar dilution method; how it was run: as §1
Acinetobacter baumannii [38] = test: Antimicrobial activity against Acinetobacter baumannii unique clonal group isolate 38 expressing ampC, ompA, adeB, adeM by agar dilution method; how it was run: as §2
Acinetobacter baumannii [39] = test: Antimicrobial activity against Acinetobacter baumannii unique clonal group isolate 39 expressing ampC, ompA, adeM by agar dilution method; how it was run: as §2
Acinetobacter baumannii [40] = test: Antimicrobial activity against ISAba1 linked with the blaOXA-51-type beta-lactamase harboring Acinetobacter baumannii unique clonal group isolate 40 expressing ampC, ompA, adeB, adeM, aadA1, aacA4, aacC2, blaSHV-5 by agar dilution method; how it was run: as §1

NC[C@H]1O[C@H](O[C@H]2[C@H](O)[C@@H](O[C@H]3O[C@H](CO)[C@@H](O)[C@H](N)[C@H]3O)[C@H](N)C[C@@H]2N)[C@H](N)C[C@@H]1O [TOBRAMYCIN]
MIC (Acinetobacter baumannii [1]): < 0.25 µg/mL | MIC (Acinetobacter baumannii [2]): 0.5 µg/mL (≈ 1.07 µM) | MIC (Acinetobacter baumannii [3]): 0.5 µg/mL (≈ 1.07 µM) | MIC (Acinetobacter baumannii [4]): 0.5 µg/mL (≈ 1.07 µM) | MIC (Acinetobacter baumannii [5]): 0.5 µg/mL (≈ 1.07 µM) | MIC (Acinetobacter baumannii [6]): < 0.25 µg/mL | MIC (Acinetobacter baumannii [7]): 0.5 µg/mL (≈ 1.07 µM) | MIC (Acinetobacter baumannii [8]): 1 µg/mL (≈ 2.14 µM) | MIC (Acinetobacter baumannii [9]): 2 µg/mL (≈ 4.28 µM) | MIC (Acinetobacter baumannii [10]): 16 µg/mL (≈ 34.2 µM) | MIC (Acinetobacter baumannii [11]): 0.5 µg/mL (≈ 1.07 µM) | MIC (Acinetobacter baumannii [12]): > 32 µg/mL | MIC (Acinetobacter baumannii [13]): > 32 µg/mL | MIC (Acinetobacter baumannii [14]): > 32 µg/mL | MIC (Acinetobacter baumannii [15]): > 32 µg/mL | MIC (Acinetobacter baumannii [16]): > 32 µg/mL | MIC (Acinetobacter baumannii [17]): > 32 µg/mL | MIC (Acinetobacter baumannii [18]): > 32 µg/mL | MIC (Acinetobacter baumannii [19]): 4 µg/mL (≈ 8.56 µM) | MIC (Acinetobacter baumannii [20]): 4 µg/mL (≈ 8.56 µM) | MIC (Acinetobacter baumannii [21]): 4 µg/mL (≈ 8.56 µM) | MIC (Acinetobacter baumannii [22]): > 32 µg/mL | MIC (Acinetobacter baumannii [23]): > 32 µg/mL | MIC (Acinetobacter baumannii [24]): > 32 µg/mL | MIC (Acinetobacter baumannii [25]): > 32 µg/mL | MIC (Acinetobacter baumannii [26]): > 32 µg/mL | MIC (Acinetobacter baumannii [27]): 0.5 µg/mL (≈ 1.07 µM) | MIC (Acinetobacter baumannii [28]): 16 µg/mL (≈ 34.2 µM) | MIC (Acinetobacter baumannii [29]): 16 µg/mL (≈ 34.2 µM) | MIC (Acinetobacter baumannii [30]): > 32 µg/mL | MIC (Acinetobacter baumannii [31]): > 32 µg/mL | MIC (Acinetobacter baumannii [32]): > 32 µg/mL | MIC (Acinetobacter baumannii [33]): 1 µg/mL (≈ 2.14 µM) | MIC (Acinetobacter baumannii [34]): 1 µg/mL (≈ 2.14 µM) | MIC (Acinetobacter baumannii [35]): 1 µg/mL (≈ 2.14 µM) | MIC (Acinetobacter baumannii [36]): 1 µg/mL (≈ 2.14 µM) | MIC (Acinetobacter baumannii [37]): 2 µg/mL (≈ 4.28 µM) | MIC (Acinetobacter baumannii [38]): < 0.25 µg/mL | MIC (Acinetobacter baumannii [39]): < 0.25 µg/mL | MIC (Acinetobacter baumannii [40]): > 32 µg/mL
